Results collected from several papers.
Compare with care: the assays were run in different laboratories.
Target: Tyrosine-protein kinase Srms (SRMS, Homo sapiens, UniProt Q9H3Y6)

SMILES | read-out | method | tested at | remaining binding
O=C(N1CCS(=O)(=O)CC1)N1C[C@H](c2ccc(OC(F)(F)F)cc2)C[C@H](c2nc(C3CC3)no2)C1 | cell-free assay | competition with immobilised ligand | 1 µM | 100%
COc1ccnn2ncc(-c3ccnc(N(C)C)n3)c12 | binding |  | 1 µM | 78%
O=C(c1ccc(Nc2ncc(Cl)c(-c3cc4ccccc4s3)n2)cc1)N1CCC(N2CCCC2)CC1 | binding | competition with immobilised ligand | 1 µM | 81%
COc1ncc2cc3ccccc3nc2c1C#N | cell-free assay | competition with immobilised ligand | 5 µM | 100%
CN(C)c1ncc(F)c(-c2cnn3ncccc23)n1 | binding |  | 1 µM | 81%
O=C(NS(=O)(=O)c1ccc(NCC2CCOCC2)c([N+](=O)[O-])c1)c1ccc(N2CCN(Cc3ccc(C(F)(F)F)cc3-c3ccc(Cl)cc3)CC2)cc1Oc1cnc2[nH]ccc2c1 | cell-free assay | competition with immobilised ligand | 1 µM | 79%
N[C@H]1CCN(c2nccc(-c3cnn4ncccc34)n2)C1 | binding |  | 1 µM | 88%
COc1cc(-c2cn(C3CCc4ccccc4N(CC(F)(F)F)C3=O)nn2)ccc1-n1ccc(C)n1 (stereo not shown) | cell-free assay | competition with immobilised ligand | 1 µM | 84%
O=C(c1ccc(Nc2nccc(-c3cc4ccccc4s3)n2)cc1)N1CCC(N2CCCC2)CC1 | binding | competition with immobilised ligand | 1 µM | 73%
N#CC1(c2ccccn2)CCN(Cc2cc(C(=O)N3CCCC3)c(=O)n3ccccc23)CC1 | cell-free assay | competition with immobilised ligand | 1 µM | 100%
C=CC(=O)N1CCC(C(=O)NCC(=O)N2CCN(c3nc(-c4cnc(N)nc4C(F)F)nc(N4CCOCC4)n3)CC2)CC1 | binding | competition with immobilised ligand | 1 µM | 72%
O=C(NCC1CCOCC1)c1n[nH]cc1NC(=O)c1c(F)cccc1F | binding | competition with immobilised ligand | 1 µM | 100%
COc1cnc(Nc2cccc(S(N)(=O)=O)c2)nc1N1CCN(c2ccccc2)CC1 | binding | competition with immobilised ligand | 1 µM | 83%
Nc1ncc2c(n1)-c1c([nH]c3ccc(C#CC4CC4)cc13)CCCC2 | binding | competition with immobilised ligand | 1 µM | 92%
Cc1cnn2ncc(-c3ccnc(N(C)C)n3)c2c1 | binding |  | 1 µM | 100%
CCC(=N\O)/C(C)=C/c1ccc(F)cc1 | cell-free assay | competition with immobilised ligand | 1 µM | 76%
CN(C)c1nccc(-c2cnn3ncccc23)n1 | binding |  | 1 µM | 64%
O=C(NCCCN1CCOCC1)c1ccc(Nc2ncc(Cl)c(-c3ccc(Cl)s3)n2)cc1 | binding | competition with immobilised ligand | 1 µM | 99%
CN(c1nccc(-c2cnn3ncccc23)n1)C1CC1 | binding |  | 1 µM | 100%
O=C(Nc1cccnn1)N1CC(C/C=C/c2cncc(Oc3ccc(C(F)(F)F)cn3)n2)C1 | cell-free assay | competition with immobilised ligand | 1 µM | 67%
F[C@@H]1CCN(c2nccc(-c3cnn4ncccc34)n2)C1 | binding |  | 1 µM | 100%
CCCOc1ccc([C@@H]2[C@@H](C(=O)O)[C@H](c3ccc4c(c3)OCO4)CN2CC(=O)Nc2c(CC)cccc2CC)cc1 | cell-free assay | competition with immobilised ligand | 1 µM | 90%
